Source: ChEMBL document CHEMBL3421610, “Antimalarial activity of 4-amidinoquinoline and 10-amidinobenzonaphthyridine derivatives” (J Med Chem, 2015)
≈ marks a conversion by molar mass, not a printed value. Calls of active or inactive are those of the source. No cut-off for these calls is given here.

Tested on: Plasmodium falciparum
Test: Antimalarial activity against chloroquine-resistant Plasmodium falciparum W2 assessed as growth inhibition after 18 hrs by [3H]-hypoxanthine uptake assay
Format: functional, organism-based
Conditions: not given
How it was run: (§1)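 P. falciparum clones D6, W2 and TM91C235; modified semiautomated microdilution. Compounds in DMSO, diluted in RPMI 1640 with 10% human plasma, tested over (1.56-100) x 10^-9 M; final DMSO 0.25-0.5%. Inoculum 0.5% parasitemia, 1% hematocrit. 24 h incubation, then [3H]-hypoxanthine added, further 18 h. Harvested and read by scintillation counting; IC50 by nonlinear regression.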

SMILES	IC50 [nM]
CCN(CC)CCC/N=C(/Nc1c2ccc(Cl)cc2nc2ccc(OC)nc12)C(C)C	8.8
CCN(CC)CCC/N=C(\C)Nc1c2ccc(Cl)cc2nc2ccc(OC)nc12	41
CN(C)CCC/N=C(\c1ccccc1)N(CCCN(C)C)c1ccnc2cc(Cl)ccc12	121
COc1ccc2nc3cc(Cl)ccc3c(N(CCCN(C)C)/C(C)=N/CCCN(C)C)c2n1	80.8
COc1ccc2nc3cc(Cl)ccc3c(N/C(=N/CCCN3CCCCC3)C(C)C)c2n1	3.96
CC(C)/C(=N/c1ccnc2cc(Cl)ccc12)NCCCN1CCCCC1	91
Clc1ccc2c(N(CCCN3CCCCC3)/C(=N/CCCN3CCCCC3)c3ccccc3)ccnc2c1	16
Clc1ccc2c(/N=C(\NCCCN3CCCCC3)c3ccccc3)ccnc2c1	15.7
C/C(=N/c1ccnc2cc(Cl)ccc12)NCCC1CCN(c2ccncc2)CC1	193
CCN(CC)CCCCN/C(=N\c1ccnc2cc(Cl)ccc12)C(C)C	254
CCN(CC)CCC/N=C(/Nc1c2ccc(Cl)cc2nc2ccc(OC)nc12)c1cccnc1	20.6
CCN(CC)CCC/N=C(\c1ccccc1)N(CCCN(CC)CC)c1ccnc2cc(Cl)ccc12	76.8

Tested on: Plasmodium berghei
Test: Antimalarial activity against erythrocytic stage of chloroquine resistant Plasmodium berghei ANKA infected in mouse assessed as cure rate at 120 mg/kg, po qd administered on day 3, 4 and 5 post infection measured 3 times per week for 30 days, starting from day 3 by Thompson test
Format: functional, organism-based
Set-up: dose 120 mg/kg
Conditions: not given
How it was run: (§2)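 Male mice of 16-20 g inoculated intraperitoneally with 5 x 10^6 erythrocytes infected with CQ-resistant P. berghei ANKA. Drug given orally as a suspension once daily on days 3, 4 and 5 post-infection, five mice per dose. Blood films from day 3, three times weekly for 30 days. Cure means parasite-negative on day 30 or surviving 30 days. Mice losing >20% body weight sacrificed.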

SMILES	Activity
CCN(CC)CCC/N=C(\C)Nc1c2ccc(Cl)cc2nc2ccc(OC)nc12	Active

Tested on: Plasmodium berghei
Test: Antimalarial activity against erythrocytic stage of chloroquine resistant Plasmodium berghei ANKA infected in mouse assessed as cure rate at 160 mg/kg, po qd administered on day 3, 4 and 5 post infection measured 3 times per week for 30 days, starting from day 3 by Thompson test
Format: functional, organism-based
Set-up: dose 160 mg/kg
Conditions: not given
How it was run: as §2

SMILES	Activity
CC(C)/C(=N/c1ccnc2cc(Cl)ccc12)NCCCN1CCCCC1	Active
CCN(CC)CCCCN/C(=N\c1ccnc2cc(Cl)ccc12)C(C)C	Active
CCN(CC)CCCC(C)Nc1ccnc2cc(Cl)ccc12 (configuration not stated) [CHLOROQUINE]	Active

Tested on: Mus musculus
Test: Toxicity in mouse infected with erythrocytic stage of chloroquine resistant Plasmodium berghei ANKA up to 160 mg/kg, po qd administered on day 3, 4 and 5 post infection measured over 30 days
Format: organism-based, Erythrocyte
Set-up: dose 160 mg/kg, route oral
Conditions: in vivo, 720 h
How it was run: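 Male mice of 16-20 g infected intraperitoneally with CQ-resistant P. berghei ANKA (5 x 10^6 infected erythrocytes). Oral dosing once daily on days 3-5, five mice per group. Animals followed for 30 days by blood films; mice losing >20% body weight sacrificed.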

SMILES	Activity
CCN(CC)CCC/N=C(\C)Nc1c2ccc(Cl)cc2nc2ccc(OC)nc12	Non-toxic
CC(C)/C(=N/c1ccnc2cc(Cl)ccc12)NCCCN1CCCCC1	Non-toxic
CCN(CC)CCCCN/C(=N\c1ccnc2cc(Cl)ccc12)C(C)C	Non-toxic

Tested on: not listed separately
Test: Half life in mouse liver microsomes at 1 uM by LC/MS analysis
Format: ADME
Conditions: not given
How it was run: (§3)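 Compound at 1 µM final, diluted from […], with 0.5 mg/mL pooled human or mouse liver microsomes, NADP, MgCl2 and 0.1 M PBS pH 7.4. Reaction started with 1 U/mL G6PD and shaken at 37 °C. Aliquots quenched in cold acetonitrile at 0, 10, 20, 30 and 60 min and quantified by LC/MS. Half-life from log plot of total ion chromatogram area remaining.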

SMILES	half-life at 1 µM [min]
CCN(CC)CCC/N=C(/Nc1c2ccc(Cl)cc2nc2ccc(OC)nc12)C(C)C	22
CCN(CC)CCC/N=C(\C)Nc1c2ccc(Cl)cc2nc2ccc(OC)nc12	29
CN(C)CCC/N=C(\c1ccccc1)N(CCCN(C)C)c1ccnc2cc(Cl)ccc12	> 60
COc1ccc2nc3cc(Cl)ccc3c(N(CCCN(C)C)/C(C)=N/CCCN(C)C)c2n1	> 60
COc1ccc2nc3cc(Cl)ccc3c(N/C(=N/CCCN3CCCCC3)C(C)C)c2n1	8
CC(C)/C(=N/c1ccnc2cc(Cl)ccc12)NCCCN1CCCCC1	43
Clc1ccc2c(N(CCCN3CCCCC3)/C(=N/CCCN3CCCCC3)c3ccccc3)ccnc2c1	> 60
Clc1ccc2c(/N=C(\NCCCN3CCCCC3)c3ccccc3)ccnc2c1	18
C/C(=N/c1ccnc2cc(Cl)ccc12)NCCC1CCN(c2ccncc2)CC1	> 60
CCN(CC)CCCCN/C(=N\c1ccnc2cc(Cl)ccc12)C(C)C	42
CCN(CC)CCC/N=C(/Nc1c2ccc(Cl)cc2nc2ccc(OC)nc12)c1cccnc1	29
CCN(CC)CCC/N=C(\c1ccccc1)N(CCCN(CC)CC)c1ccnc2cc(Cl)ccc12	> 60
CCN(CC)CCCC(C)Nc1ccnc2cc(Cl)ccc12 (configuration not stated) [CHLOROQUINE]	> 60

Tested on: not listed separately
Test: Half life in human liver microsomes at 1 uM by LC/MS analysis
Format: ADME
Conditions: not given
How it was run: as §3

SMILES	half-life at 1 µM [min]
CCN(CC)CCC/N=C(/Nc1c2ccc(Cl)cc2nc2ccc(OC)nc12)C(C)C	20
CCN(CC)CCC/N=C(\C)Nc1c2ccc(Cl)cc2nc2ccc(OC)nc12	33
CN(C)CCC/N=C(\c1ccccc1)N(CCCN(C)C)c1ccnc2cc(Cl)ccc12	> 60
COc1ccc2nc3cc(Cl)ccc3c(N(CCCN(C)C)/C(C)=N/CCCN(C)C)c2n1	> 60
COc1ccc2nc3cc(Cl)ccc3c(N/C(=N/CCCN3CCCCC3)C(C)C)c2n1	9
CC(C)/C(=N/c1ccnc2cc(Cl)ccc12)NCCCN1CCCCC1	29
Clc1ccc2c(N(CCCN3CCCCC3)/C(=N/CCCN3CCCCC3)c3ccccc3)ccnc2c1	31
Clc1ccc2c(/N=C(\NCCCN3CCCCC3)c3ccccc3)ccnc2c1	12
C/C(=N/c1ccnc2cc(Cl)ccc12)NCCC1CCN(c2ccncc2)CC1	> 60
CCN(CC)CCCCN/C(=N\c1ccnc2cc(Cl)ccc12)C(C)C	55
CCN(CC)CCC/N=C(/Nc1c2ccc(Cl)cc2nc2ccc(OC)nc12)c1cccnc1	32
CCN(CC)CCC/N=C(\c1ccccc1)N(CCCN(CC)CC)c1ccnc2cc(Cl)ccc12	> 60
CCN(CC)CCCC(C)Nc1ccnc2cc(Cl)ccc12 (configuration not stated) [CHLOROQUINE]	> 60

Tested on: Plasmodium falciparum
Test: Antimalarial activity against chloroquine-sensitive Plasmodium falciparum D6 assessed as growth inhibition after 18 hrs by [3H]-hypoxanthine uptake assay
Format: functional, organism-based
Conditions: not given
How it was run: as §1

SMILES	IC50 [nM]
CCN(CC)CCC/N=C(/Nc1c2ccc(Cl)cc2nc2ccc(OC)nc12)C(C)C	2
CCN(CC)CCC/N=C(\C)Nc1c2ccc(Cl)cc2nc2ccc(OC)nc12	17.6
CN(C)CCC/N=C(\c1ccccc1)N(CCCN(C)C)c1ccnc2cc(Cl)ccc12	7.1
COc1ccc2nc3cc(Cl)ccc3c(N(CCCN(C)C)/C(C)=N/CCCN(C)C)c2n1	11.7
COc1ccc2nc3cc(Cl)ccc3c(N/C(=N/CCCN3CCCCC3)C(C)C)c2n1	1.1
CC(C)/C(=N/c1ccnc2cc(Cl)ccc12)NCCCN1CCCCC1	34
Clc1ccc2c(N(CCCN3CCCCC3)/C(=N/CCCN3CCCCC3)c3ccccc3)ccnc2c1	1.9
Clc1ccc2c(/N=C(\NCCCN3CCCCC3)c3ccccc3)ccnc2c1	5.2
C/C(=N/c1ccnc2cc(Cl)ccc12)NCCC1CCN(c2ccncc2)CC1	36.4
CCN(CC)CCCCN/C(=N\c1ccnc2cc(Cl)ccc12)C(C)C	61
CCN(CC)CCC/N=C(/Nc1c2ccc(Cl)cc2nc2ccc(OC)nc12)c1cccnc1	7.2
CCN(CC)CCC/N=C(\c1ccccc1)N(CCCN(CC)CC)c1ccnc2cc(Cl)ccc12	6.1

Tested on: Plasmodium falciparum
Test: Antimalarial activity against chloroquine-resistant Plasmodium falciparum C235 assessed as growth inhibition after 18 hrs by [3H]-hypoxanthine uptake assay
Format: functional, organism-based
Conditions: not given
How it was run: as §1

SMILES	IC50 [nM]
CCN(CC)CCC/N=C(/Nc1c2ccc(Cl)cc2nc2ccc(OC)nc12)C(C)C	3.8
CCN(CC)CCC/N=C(\C)Nc1c2ccc(Cl)cc2nc2ccc(OC)nc12	26.6
CN(C)CCC/N=C(\c1ccccc1)N(CCCN(C)C)c1ccnc2cc(Cl)ccc12	45.4
COc1ccc2nc3cc(Cl)ccc3c(N(CCCN(C)C)/C(C)=N/CCCN(C)C)c2n1	51
COc1ccc2nc3cc(Cl)ccc3c(N/C(=N/CCCN3CCCCC3)C(C)C)c2n1	1.94
CC(C)/C(=N/c1ccnc2cc(Cl)ccc12)NCCCN1CCCCC1	56
Clc1ccc2c(N(CCCN3CCCCC3)/C(=N/CCCN3CCCCC3)c3ccccc3)ccnc2c1	6.95
Clc1ccc2c(/N=C(\NCCCN3CCCCC3)c3ccccc3)ccnc2c1	5.7
C/C(=N/c1ccnc2cc(Cl)ccc12)NCCC1CCN(c2ccncc2)CC1	64
CCN(CC)CCCCN/C(=N\c1ccnc2cc(Cl)ccc12)C(C)C	125
CCN(CC)CCC/N=C(/Nc1c2ccc(Cl)cc2nc2ccc(OC)nc12)c1cccnc1	8.2
CCN(CC)CCC/N=C(\c1ccccc1)N(CCCN(CC)CC)c1ccnc2cc(Cl)ccc12	33.7

Target: hERG (KCNH2) (Homo sapiens, UniProt Q12809)
Test: Inhibition of human ERG expressed in CHL cells assessed as tail current at 10 uM after 7 mins by patch clamp assay relative to control
Format: cell-based
Conditions: CHL cells expressing human ERG

Chain of hERG (KCNH2) (Q12809 whole entry): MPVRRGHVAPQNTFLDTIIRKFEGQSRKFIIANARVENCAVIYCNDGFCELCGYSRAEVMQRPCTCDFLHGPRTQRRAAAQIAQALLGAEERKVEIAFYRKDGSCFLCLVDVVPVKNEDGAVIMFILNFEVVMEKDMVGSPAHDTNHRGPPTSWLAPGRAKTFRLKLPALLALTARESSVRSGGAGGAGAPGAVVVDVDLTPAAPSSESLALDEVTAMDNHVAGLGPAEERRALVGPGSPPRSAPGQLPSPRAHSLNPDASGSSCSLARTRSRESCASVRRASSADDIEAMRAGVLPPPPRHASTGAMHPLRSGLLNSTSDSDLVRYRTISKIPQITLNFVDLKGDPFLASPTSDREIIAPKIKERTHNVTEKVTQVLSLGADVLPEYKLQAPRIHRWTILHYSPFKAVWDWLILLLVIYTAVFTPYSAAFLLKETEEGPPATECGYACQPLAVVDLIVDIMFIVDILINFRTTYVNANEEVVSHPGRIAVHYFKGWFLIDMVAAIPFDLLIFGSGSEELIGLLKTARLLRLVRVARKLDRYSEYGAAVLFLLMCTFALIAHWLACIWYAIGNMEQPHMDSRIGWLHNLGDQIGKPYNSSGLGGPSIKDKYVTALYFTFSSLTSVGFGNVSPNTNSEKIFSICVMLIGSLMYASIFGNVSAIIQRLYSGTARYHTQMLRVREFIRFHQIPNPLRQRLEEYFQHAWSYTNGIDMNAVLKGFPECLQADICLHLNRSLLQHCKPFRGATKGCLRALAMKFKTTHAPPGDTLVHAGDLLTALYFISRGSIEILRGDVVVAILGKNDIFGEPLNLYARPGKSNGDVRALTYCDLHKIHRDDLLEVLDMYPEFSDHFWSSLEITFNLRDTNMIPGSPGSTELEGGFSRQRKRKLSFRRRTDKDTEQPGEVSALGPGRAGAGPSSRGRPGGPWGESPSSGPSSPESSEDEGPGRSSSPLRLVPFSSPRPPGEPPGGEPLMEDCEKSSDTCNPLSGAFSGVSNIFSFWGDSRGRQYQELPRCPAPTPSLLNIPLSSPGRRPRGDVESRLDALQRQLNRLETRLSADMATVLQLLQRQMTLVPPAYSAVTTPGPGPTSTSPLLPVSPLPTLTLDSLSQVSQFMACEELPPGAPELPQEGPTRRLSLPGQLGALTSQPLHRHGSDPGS

SMILES	inhibition at 7 min, 10 µM [%]
CCCCN(CCCC)CCC(O)c1cc2c(Cl)cc(Cl)cc2c2cc(C(F)(F)F)ccc12 (configuration not stated) [HALOFANTRINE]	100
OC(c1cc(C(F)(F)F)nc2c(C(F)(F)F)cccc12)C1CCCCN1 (configuration not stated) [MEFLOQUINE]	95
CCN(CC)CCC/N=C(/Nc1c2ccc(Cl)cc2nc2ccc(OC)nc12)C(C)C	86.5
CCN(CC)CCC/N=C(\C)Nc1c2ccc(Cl)cc2nc2ccc(OC)nc12	100
CN(C)CCC/N=C(\c1ccccc1)N(CCCN(C)C)c1ccnc2cc(Cl)ccc12	16.4
COc1ccc2nc3cc(Cl)ccc3c(N(CCCN(C)C)/C(C)=N/CCCN(C)C)c2n1	18.3
COc1ccc2nc3cc(Cl)ccc3c(N/C(=N/CCCN3CCCCC3)C(C)C)c2n1	69.6
CC(C)/C(=N/c1ccnc2cc(Cl)ccc12)NCCCN1CCCCC1	74.5
Clc1ccc2c(N(CCCN3CCCCC3)/C(=N/CCCN3CCCCC3)c3ccccc3)ccnc2c1	21.7
Clc1ccc2c(/N=C(\NCCCN3CCCCC3)c3ccccc3)ccnc2c1	93
CCN(CC)CCCCN/C(=N\c1ccnc2cc(Cl)ccc12)C(C)C	54.6
CCN(CC)CCC/N=C(/Nc1c2ccc(Cl)cc2nc2ccc(OC)nc12)c1cccnc1	63
CCN(CC)CCC/N=C(\c1ccccc1)N(CCCN(CC)CC)c1ccnc2cc(Cl)ccc12	21.9
CCN(CC)CCCC(C)Nc1ccnc2cc(Cl)ccc12 (configuration not stated) [CHLOROQUINE]	71

Tested on: HepG2
Test: Cytotoxicity against human HepG2 cells after 48 hrs by MTT assay
Format: cell-based
Conditions: HepG2, 48 h
How it was run: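 HepG2 cells in supplemented MEM, plated at 9570 cells/well in 384-well format and incubated overnight at 37 °C, 5% CO2. Twelve duplicate 1.6-fold dilutions, 57–10,000 ng/ml, incubated 48 h. MTT added for 1 h at room temperature in the dark, formazan dissolved in acidified isopropanol, absorbance read. IC50 by sigmoidal variable-slope nonlinear regression; tryptanthrin control.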

SMILES	IC50 [µg/mL]
CCN(CC)CCC/N=C(/Nc1c2ccc(Cl)cc2nc2ccc(OC)nc12)C(C)C	2.06 (≈ 4.67 µM)
CCN(CC)CCC/N=C(\C)Nc1c2ccc(Cl)cc2nc2ccc(OC)nc12	2.06 (≈ 4.97 µM)
CN(C)CCC/N=C(\c1ccccc1)N(CCCN(C)C)c1ccnc2cc(Cl)ccc12	5.77 (≈ 12.8 µM)
COc1ccc2nc3cc(Cl)ccc3c(N(CCCN(C)C)/C(C)=N/CCCN(C)C)c2n1	1.7 (≈ 3.6 µM)
COc1ccc2nc3cc(Cl)ccc3c(N/C(=N/CCCN3CCCCC3)C(C)C)c2n1	2.01 (≈ 4.42 µM)
CC(C)/C(=N/c1ccnc2cc(Cl)ccc12)NCCCN1CCCCC1	> 24.2
Clc1ccc2c(N(CCCN3CCCCC3)/C(=N/CCCN3CCCCC3)c3ccccc3)ccnc2c1	2.45 (≈ 4.6 µM)
O=C1c2ccccc2-n2c1nc1ccccc1c2=O [TRYPTANTHRIN]	0.305 (≈ 1.23 µM)
Clc1ccc2c(/N=C(\NCCCN3CCCCC3)c3ccccc3)ccnc2c1	5.12 (≈ 12.6 µM)
C/C(=N/c1ccnc2cc(Cl)ccc12)NCCC1CCN(c2ccncc2)CC1	6.73 (≈ 16.5 µM)
CCN(CC)CCCCN/C(=N\c1ccnc2cc(Cl)ccc12)C(C)C	5.01 (≈ 13.4 µM)
CCN(CC)CCC/N=C(/Nc1c2ccc(Cl)cc2nc2ccc(OC)nc12)c1cccnc1	8.6 (≈ 18 µM)
CCN(CC)CCC/N=C(\c1ccccc1)N(CCCN(CC)CC)c1ccnc2cc(Cl)ccc12	4.09 (≈ 8.05 µM)
CCN(CC)CCCC(C)Nc1ccnc2cc(Cl)ccc12 (configuration not stated) [CHLOROQUINE]	12 (≈ 37.6 µM)
